# Reference: ChEMBL document CHEMBL1781932 (J Med Chem, 2011)
# What was measured:
# [1] = AUC (0 to infinity) in Sprague-Dawley rat at 1 mg/kg, iv administered as single dose measured after 24 to 48 hrs; type: ADME, organism-based; parameters: time infinity, dose 1 mg/kg, route intravenous; conditions: plasma
# Summary of the method: (§1)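 Sprague-Dawley rats (n = 3) were fasted overnight (minimum 12 h) and given a single dose, iv 1 mg/kg or oral 10 mg/kg, in sterile water. Samples were taken over 24–48 h. PK parameters came from noncompartmental analysis.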
# [2] = Clearance in Sprague-Dawley rat at 1 mg/kg, iv administered as single dose measured after 24 to 48 hrs; type: ADME, organism-based; parameters: dose 1 mg/kg, route intravenous; conditions: in vivo; summary of the method: as §1
# [3] = Apparent volume of distribution in Sprague-Dawley rat at 1 mg/kg, iv administered as single dose measured after 24 to 48 hrs; conditions: in vivo
# [4] = Elimination half life in Sprague-Dawley rat at 1 mg/kg, iv administered as single dose; type: ADME, organism-based; parameters: dose 1 mg/kg, route intravenous; conditions: in vivo, read-out: beta t1/2 (converted); summary of the method: as §1
# [5] = tested on: Staphylococcus aureus; experiment: Antimicrobial activity against tetracycline-susceptible Staphylococcus aureus Smith isolate 100 infected in po dosed mouse systemic infection model assessed as survival of mouse administered 60 mins post infection measured after 48 hrs; type: functional; conditions: Smith isolate 100, po, read-out: PD50
# Summary of the method: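 Mouse septicemia model with S. aureus ATCC 13709 in 5% mucin, inoculated intraperitoneally at 2.1×10^6 cfu/mouse. Oral gavage dosing began 60 min post-infection at 0.3–30 mg/kg in sterile water, 6 mice/dose group, with untreated infection controls. Survival was assessed over 48 h. PD50 was obtained by Probit analysis with 95% CI.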
# [6] = tested on: Staphylococcus aureus; experiment: Antimicrobial activity against tetracycline-susceptible Staphylococcus aureus Smith isolate 100 infected in iv dosed mouse systemic infection model assessed as survival of mouse administered 60 mins post infection measured up to 48 hrs; type: functional; conditions: Smith isolate 100, iv, read-out: PD50
# Summary of the method: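 Mouse septicemia model with S. aureus ATCC 13709 mixed with 5% mucin, given intraperitoneally at 2.1×10^6 cfu/mouse. Compound was dosed intravenously 60 min after infection at 0.3–30 mg/kg in sterile water, 6 mice/dose group, with untreated infection controls. Survival was followed over 48 h. PD50 was derived by Probit analysis with 95% CI.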
# [7] = tested on: Staphylococcus aureus; experiment: Antimicrobial activity against tetracycline-susceptible Staphylococcus aureus isolate 101 by CLSI dilution method; type: functional
# [8] = tested on: Staphylococcus aureus; experiment: Antimicrobial activity against methicillin-, tetracycline-resistant Staphylococcus aureus isolate 161 harboring tetM gene by CLSI dilution method; type: functional
# [9] = tested on: Staphylococcus aureus; experiment: Antimicrobial activity against tetracycline-resistant Staphylococcus aureus isolate 158 harboring tetK gene by CLSI dilution method; type: functional
# [10] = tested on: Enterococcus faecalis; experiment: Antimicrobial activity against tetracycline-susceptible Enterococcus faecalis isolate 103 by CLSI dilution method; type: functional
# Summary of the method: (§2)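 Broth microdilution per CLSI in fresh cation-adjusted Mueller Hinton broth, kept at 4 °C before testing, with defibrinated horse blood added as appropriate. Strains were from ATCC. MIC in µg/mL. Runs were accepted when comparator antibiotics against ATCC quality-control strains fell within recommended ranges.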
# [11] = tested on: Enterococcus faecalis; experiment: Antimicrobial activity against tetracycline-resistant Enterococcus faecalis isolate 159 harboring […] gene by CLSI dilution method; type: functional
# [12] = tested on: Streptococcus pneumoniae; experiment: Antimicrobial activity against tetracycline-susceptible Streptococcus pneumoniae isolate 106 by CLSI dilution method; type: functional; summary of the method: as §2
# [13] = tested on: Streptococcus pneumoniae; experiment: Antimicrobial activity against tetracycline-resistant Streptococcus pneumoniae isolate 160 harboring tetM gene by CLSI dilution method; type: functional
# [14] = tested on: Escherichia coli; experiment: Antimicrobial activity against tetracycline-susceptible Escherichia coli isolate 107 by CLSI dilution method; type: functional; summary of the method: as §2
# [15] = tested on: Escherichia coli; experiment: Antimicrobial activity against tetracycline-resistant Escherichia coli isolate 155 harboring tetA gene by CLSI dilution method; type: functional
# [16] = tested on: Acinetobacter baumannii; experiment: Antimicrobial activity against tetracycline-susceptible Acinetobacter baumannii isolate 110 by CLSI dilution method; type: functional; summary of the method: as §2
# [17] = tested on: Pseudomonas aeruginosa; experiment: Antimicrobial activity against tetracycline-susceptible Pseudomonas aeruginosa isolate 111 by CLSI dilution method; type: functional; summary of the method: as §2
# [18] = tested on: Enterobacter cloacae; experiment: Antimicrobial activity against tetracycline-susceptible Enterobacter cloacae isolate 108 by CLSI dilution method; type: functional; summary of the method: as §2
# [19] = tested on: Klebsiella pneumoniae; experiment: Antimicrobial activity against tetracycline-susceptible Klebsiella pneumoniae isolate 109 by CLSI dilution method; type: functional; summary of the method: as §2
# [20] = tested on: Klebsiella pneumoniae; experiment: Antimicrobial activity against tetracycline-resistant Klebsiella pneumoniae isolate 153 harboring tetA gene by CLSI dilution method; type: functional
# [21] = tested on: Staphylococcus aureus; experiment: Antimicrobial activity against tetracycline-susceptible Staphylococcus aureus Smith isolate 100 by CLSI dilution method; type: functional
# [22] = Cmax in Sprague-Dawley rat at 1 mg/kg, iv administered as single dose measured after 24 to 48 hrs; type: ADME, organism-based; parameters: dose 1 mg/kg, route intravenous; conditions: in vivo; summary of the method: as §1
# [23] = tested on: Rattus norvegicus; experiment: Oral bioavailability in Sprague-Dawley rat at 10 mg/kg administered as single dose; type: ADME, organism-based; conditions: in vivo; summary of the method: as §1
SMILES,AUC(0-inf) [1] [ng·h/mL],clearance [2] [mL/min/kg],Vd [3] [L/kg],half-life [4] [h],ED50 [6] [mg/kg],MIC [8] [µg/mL],MIC [9] [µg/mL],MIC [10] [µg/mL],MIC [11] [µg/mL],MIC [12] [µg/mL],MIC [13] [µg/mL],MIC [14] [µg/mL],MIC [15] [µg/mL],MIC [16] [µg/mL],MIC [17] [µg/mL],MIC [18] [µg/mL],MIC [19] [µg/mL],MIC [20] [µg/mL],MIC [21] [µg/mL],Cmax [22] [ng/mL],further results
COc1c2c(c(O)c3cc(CN4CCC4)ccc13)C(=O)C1=C(O)[C@]3(O)C(=O)C(C(N)=O)=C(O)[C@@H](N(C)C)[C@@H]3C[C@@H]1C2,1650,10.2,4.65,5.26,0.36,0.5,0.0625,0.0625,1,0.0156,0.0625,0.25,8,1,32,1,1,8,0.0625,618,ED50 [5]: > 20 mg/kg; MIC [7]: 0.0625 µg/mL
COc1c2c(c(O)c3cc(CNC4CC4)ccc13)C(=O)C1=C(O)[C@]3(O)C(=O)C(C(N)=O)=C(O)[C@@H](N(C)C)[C@@H]3C[C@@H]1C2,385,45.4,8.4,2.17,0.6,2,0.0313,0.0625,2,0.0156,0.125,0.5,8,0.25,16,4,2,8,0.25,124,F [23]: 12.5%; MIC [7]: 0.0625 µg/mL
COc1c2c(c(O)c3cc(CNCC(C)C)ccc13)C(=O)C1=C(O)[C@]3(O)C(=O)C(C(N)=O)=C(O)[C@@H](N(C)C)[C@@H]3C[C@@H]1C2,815,20.5,9.6,5.4,< 0.3,2,0.016,0.0625,2,0.0156,0.125,1,4,0.25,16,2,1,8,0.5,414,F [23]: 2.7%
COCCNCc1ccc2cc3c(c(O)c2c1)C(=O)C1=C(O)[C@]2(O)C(=O)C(C(N)=O)=C(O)[C@@H](N(C)C)[C@@H]2C[C@@H]1C3,1980,8.43,3.78,5.19,0.43,4,0.5,0.5,8,0.0156,0.5,1,8,1,32,2,4,8,1,633,F [23]: 2.8%; MIC [7]: 0.25 µg/mL
CN(C)[C@@H]1C(O)=C(C(N)=O)C(=O)[C@@]2(O)C(O)=C3C(=O)c4c(O)cccc4[C@@](C)(O)[C@H]3C[C@@H]12 [TETRACYCLINE],,,,,0.35,,,,,,,,,,,,,,0.25,583,ED50 [5]: 8.1 mg/kg
CC(C)CNCc1ccc2cc3c(c(O)c2c1)C(=O)C1=C(O)[C@]2(O)C(=O)C(C(N)=O)=C(O)[C@@H](N(C)C)[C@@H]2C[C@@H]1C3,2680,6.22,3.16,5.87,0.62,4,0.25,0.5,4,0.0156,0.25,1,4,0.5,32,2,4,4,1,891,F [23]: 1.9%; MIC [7]: 0.25 µg/mL
CN(C)[C@@H]1C(O)=C(C(N)=O)C(=O)[C@@]2(O)C(O)=C3C(=O)c4c(cc5ccc(CN6CC(F)C6)cc5c4O)C[C@H]3C[C@@H]12,3460,4.82,1.4,3.35,0.36,2,0.5,0.5,2,0.125,0.25,2,8,1,> 32,8,8,16,,814,F [23]: 18%; ED50 [5]: 12.2 mg/kg; MIC [7]: 0.5 µg/mL
